As a reminder, the IC50 is the concentration that inhibits the measured activity by half. Read a high IC50 as weaker potency.

Here are results for 15 molecules from ChEMBL document CHEMBL4270489, “Synthesis and in vitro and in vivo antitumour activity study of 11-hydroxyl esterified bergenin/cinnamic acid hybrids” (Eur J Med Chem, 2017).

Each structure is given as a SMILES string.

The test system of data set [1] is PC-3. The data set is described as follows: Antiproliferative activity against human PC3 cells incubated for 48 to 72 hrs by MTT assay. Type of data set: functional, cell-based. An outline of the steps:
(§1)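 MTT assay. Cells were grown in DMEM with 10% heat-inactivated FBS at 37°C under 5% CO₂. They were seeded at 5000/well in 5% FBS DMEM for 24 h, then given compound in DMSO at 0.1, 1, 10 and 100 µmol/L for 72 h (the table footnote says 48 h). MTT was added for 4 h, formazan was dissolved in DMSO and read at 570 nm. IC₅₀ was from ≥3 independent runs; >100 μM was given if 50% inhibition was not reached.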
(Formazan colour is commonly taken as a measure of viable cells.)

For data set [2], the system named is A549. Briefly: Antiproliferative activity against human A549 cells incubated for 48 to 72 hrs by MTT assay. Type of data set: functional, cell-based. The method, boiled down: as §1
In data set [3] the test system is SGC-7901. Briefly: Antiproliferative activity against human SGC7901 cells incubated for 48 to 72 hrs by MTT assay. Type of data set: functional, cell-based. An outline of the steps:
as §1

In data set [4] the test system is MCF7. Briefly: Antiproliferative activity against human MCF7 cells incubated for 48 to 72 hrs by MTT assay. Type of data set: functional, cell-based. An outline of the steps:
as §1

The test system of data set [5] is HepG2. The data set is described as follows: Antiproliferative activity against human HepG2 cells incubated for 48 to 72 hrs by MTT assay. Type of data set: functional, cell-based. The method, boiled down:
as §1

Data set [6] concerns Mus musculus. Briefly: Toxicity in Swiss mouse xenografted with human HepG2 cells assessed as reduction in body weight at 20 mg/kg, ip dosed every day for 14 days. Type of data set: organism-based. As to conditions: in vivo, 336 h. An outline of the steps:
(§2)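 Female Swiss mice (20-22 g) received 3×10⁶ HepG2 cells subcutaneously in the right flank. After 7-21 days they were randomised into groups of 6, including a saline control, and given daily intraperitoneal injections for 14 days. Body weight was recorded daily. Mice were killed on day 14, and tumour wet weight gave the % inhibition. Data are mean ± S.E.M.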
In general terms: Xenograft models place foreign cells or tissue in a host animal.

In data set [7] the test system is HepG2. Briefly: Antitumour activity against human HepG2 cells xenografted in Swiss mouse assessed as inhibition of tumor growth at 20 mg/kg, ip dosed every day for 14 days. Type of data set: functional. As to conditions: 336 h, read-out: TGI. The method, boiled down: as §2

Consider `COc1c(O)cc2c(c1O)[C@@H]1O[C@H](COC(=O)/C=C/c3ccc(F)cc3)[C@@H](O)[C@H](O)[C@H]1OC2=O`, for which the half-inhibitory concentration (IC50) in data set [1] is 22.9 µM; in data set [2], more than 100 µM; in data set [3], more than 100 µM; in data set [4], 35.8 µM; in data set [5], 17.2 µM.
Consider `COc1ccc(/C=C/C(=O)OC[C@H]2O[C@H]3c4c(cc(O)c(OC)c4O)C(=O)O[C@@H]3[C@@H](O)[C@@H]2O)cc1`, for which the concentration for half-maximal inhibition (IC50) was more than 100 µM in data set [1]; 26.4 µM in data set [2]; 15.9 µM in data set [3]; 18.7 µM in data set [4]; 29.7 µM in data set [5].
For `COc1c(O)cc2c(c1O)[C@@H]1O[C@H](COC(=O)/C=C/c3ccc(C)c(C)c3)[C@@H](O)[C@H](O)[C@H]1OC2=O`, the IC50 in data set [1] was more than 100 µM; in data set [2], more than 100 µM; in data set [3], more than 100 µM; in data set [4] it was 59.5 µM; in data set [5], more than 100 µM.
Consider `COc1ccc(/C=C/C(=O)OC[C@H]2O[C@H]3c4c(cc(O)c(OC)c4O)C(=O)O[C@@H]3[C@@H](O)[C@@H]2O)cc1OC`, for which the IC50 in data set [1] was more than 100 µM; in data set [2], more than 100 µM; in data set [3], 58.9 µM; in data set [4], more than 100 µM; in data set [5], 86.1 µM.
On to `COc1c(O)cc2c(c1O)[C@@H]1O[C@H](COC(=O)/C=C/c3ccc(Cl)cc3)[C@@H](O)[C@H](O)[C@H]1OC2=O`, for which the half-maximal inhibitory concentration (IC50) is 86.5 µM in data set [1]; more than 100 µM in data set [2]; more than 100 µM in data set [3]; more than 100 µM in data set [4]; more than 100 µM in data set [5].
`COc1c(O)cc2c(c1O)[C@@H]1O[C@H](COC(=O)/C=C/c3ccc(C)cc3)[C@@H](O)[C@H](O)[C@H]1OC2=O`: the IC50 is 30.2 µM in data set [1]; 10.3 µM in data set [2]; 11.4 µM in data set [3]; 20.2 µM in data set [4]; more than 100 µM in data set [5].
Regarding `COc1c(O)cc2c(c1O)[C@@H]1O[C@H](CO)[C@@H](O)[C@H](O)[C@H]1OC2=O` [BERGENIN], the half-inhibitory concentration (IC50) is more than 100 µM in data set [1]; 77.3 µM in data set [2]; 23.6 µM in data set [3]; more than 100 µM in data set [4]; 34.6 µM in data set [5].
Take `COc1cc(/C=C/C(=O)OC[C@H]2O[C@H]3c4c(cc(O)c(OC)c4O)C(=O)O[C@@H]3[C@@H](O)[C@@H]2O)cc(OC)c1OC`: the half-inhibitory concentration (IC50) was 12.1 µM in data set [1]; 5.46 µM in data set [2]; 7.53 µM in data set [3]; 11.7 µM in data set [4]; 6.62 µM in data set [5].
For `COc1cc(/C=C/C(=O)OC[C@H]2O[C@H]3c4c(cc(O)c(OC)c4O)C(=O)O[C@@H]3[C@@H](O)[C@@H]2O)cc(OC)c1` the same measures were 26.3 µM, 12.3 µM, 27.8 µM, 6.25 µM and 16.8 µM.
In the case of `COc1c(O)cc2c(c1O)[C@@H]1O[C@H](COC(=O)/C=C/c3ccc([N+](=O)[O-])cc3)[C@@H](O)[C@H](O)[C@H]1OC2=O`, the half-inhibitory concentration (IC50) in data set [1], in data set [2], in data set [3], in data set [4] and in data set [5] was more than 100 µM each time.
Turning to `COc1c(O)cc2c(c1O)[C@@H]1O[C@H](COC(=O)/C=C/c3cc([N+](=O)[O-])cc([N+](=O)[O-])c3)[C@@H](O)[C@H](O)[C@H]1OC2=O`, the 50% inhibitory concentration (IC50) in data set [1], in data set [2], in data set [3], in data set [4] and in data set [5] was more than 100 µM each time.
Turning to `COc1c(O)cc2c(c1O)[C@@H]1O[C@H](COC(=O)/C=C/c3ccccc3)[C@@H](O)[C@H](O)[C@H]1OC2=O`, the IC50 in data set [1] is 13.5 µM; in data set [2] it was 56.9 µM; in data set [3] it was 9.67 µM; in data set [4] it was more than 100 µM; in data set [5] it was 18.5 µM.
`O=c1[nH]cc(F)c(=O)[nH]1` [FLUOROURACIL]: the IC50 in data set [1] is 38.6 µM; in data set [2] it was 10.7 µM; in data set [3], 13.2 µM; in data set [4], 7.67 µM; in data set [5] it was 17.4 µM. Also, the Activity result in data set [6] was “Toxic”. For the same molecule, the inhibition in vivo at 20 mg/kg in data set [7] was found to be 52.2%.
Consider `COc1c(O)cc2c(c1O)[C@@H]1O[C@H](COC(=O)/C=C/c3cc(F)cc(F)c3)[C@@H](O)[C@H](O)[C@H]1OC2=O`, for which the IC50 in data set [1] is 46.2 µM; in data set [2], 28.4 µM; in data set [3], more than 100 µM; in data set [4] it was 72.1 µM; in data set [5], more than 100 µM.
Take `COc1c(O)cc2c(c1O)[C@@H]1O[C@H](COC(=O)/C=C/c3ccc(Cl)c(Cl)c3)[C@@H](O)[C@H](O)[C@H]1OC2=O`: the IC50 is more than 100 µM in data set [1]; 63.2 µM in data set [2]; more than 100 µM in data set [3]; more than 100 µM in data set [4]; more than 100 µM in data set [5].
